Bioassay records: PubChem, several laboratories
STAT1 inh = inhibitors of IFN-gamma induced STAT1 signaling; inhibition, % at 5.5 µM; actives 0.35% (n = 200,000); AID 920; NIH 3T3 STAT1-luciferase reporter, luminescence;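 active = inhibition above a set limit, the mean inhibition across all tested compounds plus 3 SD, cut at about 34% in these data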
KCC2 mod = KCC2 (human) Cl- transport modulation. Q9H2X9. KCC2 cells, thallium flux FluoZin-2 fluorescence. B-score of Tl+ flux slope (higher = more flux/activation; lower = inhibition) at 10 µM. actives 2.2% (n = 190,000). AID 1456;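 active = thallium flux slope and its plate-corrected score both differing from the plate sample mean at a set confidence after two filtering rounds, in either direction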;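 note: slope of fluorescence scaled to starting intensity during 10 to 20 s after thallium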
Target sequence (Q9H2X9 whole entry, looked up): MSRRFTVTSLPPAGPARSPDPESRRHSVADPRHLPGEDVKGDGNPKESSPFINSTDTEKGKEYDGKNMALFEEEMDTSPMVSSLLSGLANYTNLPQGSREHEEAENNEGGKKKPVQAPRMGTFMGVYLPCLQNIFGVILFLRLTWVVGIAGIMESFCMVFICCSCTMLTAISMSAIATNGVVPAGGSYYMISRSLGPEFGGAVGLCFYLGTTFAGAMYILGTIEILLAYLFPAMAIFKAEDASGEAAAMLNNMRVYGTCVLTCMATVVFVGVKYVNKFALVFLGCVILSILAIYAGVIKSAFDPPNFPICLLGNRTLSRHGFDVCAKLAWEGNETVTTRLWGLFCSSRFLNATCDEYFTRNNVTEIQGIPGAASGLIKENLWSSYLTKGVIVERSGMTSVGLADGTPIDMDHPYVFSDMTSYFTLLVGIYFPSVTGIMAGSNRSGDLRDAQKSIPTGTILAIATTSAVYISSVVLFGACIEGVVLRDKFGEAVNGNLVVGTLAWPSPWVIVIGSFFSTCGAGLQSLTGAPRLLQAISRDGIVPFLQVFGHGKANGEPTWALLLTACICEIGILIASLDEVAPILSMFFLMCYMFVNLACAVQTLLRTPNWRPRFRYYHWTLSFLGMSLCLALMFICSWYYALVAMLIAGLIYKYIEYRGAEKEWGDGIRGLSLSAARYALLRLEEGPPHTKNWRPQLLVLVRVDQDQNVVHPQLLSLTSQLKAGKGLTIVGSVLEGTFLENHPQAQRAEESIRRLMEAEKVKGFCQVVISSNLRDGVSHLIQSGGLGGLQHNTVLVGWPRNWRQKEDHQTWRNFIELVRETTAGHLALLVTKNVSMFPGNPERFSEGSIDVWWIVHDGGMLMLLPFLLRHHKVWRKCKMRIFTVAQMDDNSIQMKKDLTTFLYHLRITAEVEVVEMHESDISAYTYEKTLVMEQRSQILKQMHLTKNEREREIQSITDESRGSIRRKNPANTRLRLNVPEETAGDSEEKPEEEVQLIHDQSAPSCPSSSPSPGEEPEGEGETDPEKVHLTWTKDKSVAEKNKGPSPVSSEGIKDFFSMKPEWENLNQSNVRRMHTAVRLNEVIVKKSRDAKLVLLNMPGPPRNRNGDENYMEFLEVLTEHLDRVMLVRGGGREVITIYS
STAT1 activator = increases IFN-gamma driven STAT1 reporter signal; AID 932; actives 2.6% (n = 200,000); activation (% of control), % at 5.5 µM; NIH 3T3 STAT1-luciferase reporter, luminescence; 100% = IFN-gamma alone, no compound;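 active = activation above the screen-wide mean activation plus 3 SD, cut at about 130% in these data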
STAT3 inh = reduces IL-6 driven STAT3 reporter signal | U3A cells, IL-6 STAT3-luciferase reporter, luminescence; host cell line lacks STAT1 | inhibition, % at 5.5 µM | actives 0.89% (n = 190,000) | AID 862;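 active = inhibition above the mean inhibition across all screened compounds plus 3 SD, cut at about 44% in these data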
HSV augment = increases HSV replication in cells; HSV replication augmentation in cells, fold increase; maximum fold increase; actives 0.005% (n = 220,000); AID 1956; in the data active = maximum fold increase above about 1.5; inconclusive = no clear call, values can overlap the other calls; tested in PC3 cells
STAT3 activator = activators of IL-6 induced STAT3 signaling; U3A cells, IL-6 STAT3-luciferase reporter, luminescence; 100% = signal with IL-6 EC80 alone; activation (% of control), % at 5.6 µM; actives 0.91% (n = 190,000);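 active = activation above the screen-wide mean of compound activation plus 3 SD, cut at about 130% in these data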
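Material: STAT3-luciferase reporter U3A cells. Controls: IL-6-treated wells, 100% activation. Read-out: % activation versus median of IL-6-stimulated wells. Probe or stimulus: IL-6 stimulus at 33 ng/mL final. Timing: compound 1 h, then IL-6 6 h at 37 °C. Signal: reporter luminescence signal.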
KCC2 sec1 = KCC2 (human) modulation, secondary assay; HEK293-KCC2, thallium flux, FluoZin2 fluorescence; hits give high values; shares compounds with KCC2 mod; normalised thallium flux (F/F0 slope) at 10 µM; actives 15% (n = 3,700);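 active = thallium flux slope above the same plate's solvent-only control mean plus 3 SD; inconclusive = the two replicate wells disagree; inactive = no significant difference from solvent-only control wells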
KCC2 bumet counter = thallium flux despite bumetanide block in KCC2 cells, secondary assay 3 | shares compounds with KCC2 mod | HEK293-KCC2 + bumetanide/ouabain, thallium flux FluoZin2; hits give high values | normalized thallium flux at 10 µM | actives 49% (n = 3,700);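 active = thallium entry rate above the same plate's blocked-transporter control wells by more than 3 SD; inconclusive = the two repeat wells disagree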;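 note: raw slope of fluorescence over initial fluorescence between 10 and 20 s after thallium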
KCC2 sec2 = KCC2 (human) modulation, second secondary assay. AID 1715. actives 23% (n = 3,700). shares compounds with KCC2 mod. HEK293-KCC2, thallium flux FluoZin2 fluorescence; actives lie on both sides; F/F0 rise rate, 10–20 s post-thallium. normalized thallium flux at 10 µM;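 active = thallium flux slope more than 3 SD above or below the plate's solvent-only control mean, mostly below; inconclusive = the two repeat wells disagreed; inactive = no significant shift from solvent-only controls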
HEK counter1 = acts in parental HEK cells, KCC2 counter-screen; actives 46% (n = 3,700); thallium flux rate (normalised fluorescence) at 10 µM; HEK293 parental cells, thallium flux FluoZin2, ouabain; baseline-ratio fluorescence slope, 10–20 s after thallium; shares compounds with KCC2 mod;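 active = thallium flux rate significantly above the same plate's solvent-only control wells, beyond their mean plus 3 SD; inconclusive = the two replicate wells gave conflicting results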
KCC2 ouabain = confirmation of human KCC2 modulators with ouabain. HEK293-KCC2, thallium flux FluoZin2 fluorescence; bidirectional: low = inhibitor, high = activator. actives 48% (n = 3,700). AID 1717. shares compounds with KCC2 mod. raw Tl+ flux slope (below DMSO = inhibition, above = activation) at 10 µM;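 active = thallium flux slope beyond 3 SD from same-plate DMSO control mean in most replicates, usually higher, sometimes lower; inconclusive = repeat tests gave conflicting results; inactive = no significant difference from controls in most replicates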;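 note: slope of initial-normalized fluorescence between seconds 10 and 20 after thallium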
HEK293 Tl flux2 = parental HEK flux effect, counter-screen 2; shares compounds with KCC2 mod; HEK293 parental, thallium flux FluoZin-2 fluorescence slope; thallium flux slope at 10 µM; actives 33% (n = 3,700); AID 1718;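 active = thallium flux slope above the same plate's solvent-control mean plus 3 SD in both duplicate wells; inconclusive = duplicate wells that disagreed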;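 note: run without ouabain in cells lacking the KCC2 cotransporter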
Large screens that a line does not name were inactive (follow-up assays come after a bar, where shown). Most compounds without a hit are left out; they make up all but 5.5% or so of the library.

O=c1c2ccccc2nnn1Cc1ccccn1	KCC2 mod -4.98 | KCC2 sec1 inactive | KCC2 bumet counter inconclusive | KCC2 sec2 inactive | HEK counter1 inactive | KCC2 ouabain inactive | HEK293 Tl flux2 inactive
Cc1cc(C)nc(SCc2cc(=O)c(OC(=O)c3ccc(S(=O)(=O)N4CCCC4)cc3)co2)n1	none
O=C(N1CCN=C1SCc1cccnc1)C12CC3CC(CC(C3)C1)C2	none (no result: KCC2 mod)
CCOCCCNC(=O)C(c1ccc(Cl)cc1)N(Cc1cccs1)C(=O)CNC(C)=O (centres undefined)	none
O=C(OC(C(=O)NCc1ccc2c(c1)OCO2)c1ccncc1)c1ccc(Cl)nc1 (centres undefined)	none
C#CCNC(=O)C1=C[C@H](c2csc3ccccc23)[C@@H](CCCO)[C@H](OCC)O1	none (no result: STAT3 inh, STAT3 activator)
c1cncc(-c2nc(NCc3ccco3)c3ccccc3n2)c1	none (no result: KCC2 mod)
Fc1ccc(C2c3[nH]c4ccccc4c3CCN2CCCn2cccn2)cc1 (centres undefined)	none (no result: STAT1 inh, STAT1 activator, STAT3 inh, STAT3 activator)
Brc1ccc2c(c1)OCCOCCOCCOCCOCCOCCO2	none
CCc1ccc(C(=O)C(C)OC(=O)C2COc3ccccc3O2)cc1 (centres undefined)	none
O=C1Nc2ccccc2S/C1=C/Nc1cccc(Cl)c1	STAT1 activator 130 (no result: KCC2 mod) | KCC2 sec1 inactive | KCC2 bumet counter inconclusive | KCC2 sec2 inactive | HEK counter1 inactive | KCC2 ouabain 0.015 | HEK293 Tl flux2 inactive
CC1=NN(c2nc(-c3ccc(C)cc3)cs2)C(=O)C1N=Nc1cccc(O)c1 (centres undefined)	none
Cc1cc(S(=O)(=O)N(C)CCc2ccccc2)ccc1-n1cnnn1	KCC2 mod -4.6 | KCC2 sec1 inactive | KCC2 bumet counter inactive | KCC2 sec2 0.024 | HEK counter1 inactive | KCC2 ouabain 0.016 | HEK293 Tl flux2 inactive
O=C(N/N=C/c1cccnc1)c1cccs1	KCC2 mod -3.67 (no result: STAT1 inh, STAT1 activator, STAT3 inh, STAT3 activator) | KCC2 sec1 inactive | KCC2 bumet counter inactive | KCC2 sec2 inactive | HEK counter1 inactive | KCC2 ouabain inactive | HEK293 Tl flux2 inactive
Cc1sc2nc(SCC(=O)NCc3ccco3)n(C)c(=O)c2c1C	none
C/C(=N\NC(=O)CNc1cccc(C(F)(F)F)c1)c1cccc(Br)c1	KCC2 mod 5.4 | KCC2 sec1 inactive | KCC2 bumet counter inactive | KCC2 sec2 inactive | HEK counter1 inactive | KCC2 ouabain inactive | HEK293 Tl flux2 inactive
Oc1c(Cl)cc(Cl)c2cccnc12	KCC2 mod 87.5 | KCC2 sec1 0.0194 | KCC2 bumet counter 0.119 | KCC2 sec2 0.0472 | HEK counter1 0.098 | KCC2 ouabain 0.0956 | HEK293 Tl flux2 0.0318
Cc1ccc2cc(CCNC(=O)c3ccco3)c(=O)[nH]c2c1	none
COc1ccccc1-c1nnc2sc(COc3ccc(F)cc3)nn12	KCC2 mod -3.91 (no result: HSV augment) | KCC2 sec1 inactive | KCC2 bumet counter inactive | KCC2 sec2 inconclusive | HEK counter1 0.00588 | KCC2 ouabain 0.0146 | HEK293 Tl flux2 inconclusive
C=CC[N+](C)(C)CCCNC(=O)/C=N/O	none
